Several values for one entry are separate records, joined by “and”; a condition that tells them apart may be missing. Equal values may be shown once.
Experiments:
U2OS = assay: Multiplex assay against U2OS; assay type: toxicity, cell-based; details: human
In short: (§1)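 On a CQ1 microscope at 37°C and 5% CO2, live cells were imaged after compound addition. They had been stained at seeding with Hoechst33342, BioTracker Green Microtubule Cytoskeleton Dye, MitoTracker Red and Annexin V Alexa Fluor 680. CellPathfinder machine-learning gating assigned cells to Hoechst high-intensity objects or normal cells, normal cells to healthy, pyknosed or fragmented nuclei, and pyknosed cells to mitotic or apoptotic. Tubulin, mitochondrial-mass and membrane-permeability phenotypes are per cents of healthy-nucleus cells.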

Fibroblast = assay: Multiplex assay against human fibroblast; assay type: toxicity, cell-based; in short: as §1
[1] = 24 h, 10 µM, compound concentration 10 uM
[2] = 48 h, 1 µM, compound concentration 1 uM
[3] = 48 h, 10 µM, compound concentration 10 uM
[4] = 12 h, 1 µM, compound concentration 1 uM
[5] = 12 h, 10 µM, compound concentration 10 uM
[6] = 24 h, 1 µM, compound concentration 1 uM

Q: For `CCN1CCN(Cc2ccc(Nc3ncc(F)c(-c4cc(F)c5nc(C)n(C(C)C)c5c4)n3)nc2)CC1.CS(=O)(=O)O`, which “Population Fragmented Nuclei (%)” value (U2OS; [1]) is on record?
A: 5.44% and 6.04%

Q: What about the “Population Healthy Nuclei (%)” value (U2OS; [1]) of the same compound?
A: 59.59% and 27.52%

Q: What about the “Population Hoechst High Intensity Objects (%)” value (U2OS; [1]) of the same compound?
A: 0%

Q: What about the “Population Membrane Permeable-Phenotype (%)” value (U2OS; [1]) of the same compound?
A: 31.3% and 21.95%

Q: What about the “Population Mitotic Cells (%)” value (U2OS; [1]) of the same compound?
A: 51.11% and 58.59%

Q: And the “Population Normal (%)” value (U2OS; [1])?
A: 100%

Q: And the “Population Pyknosed Nuclei (%)” value (U2OS; [1])?
A: 34.97% and 66.44%

Q: And the “Population Tubulin-Different-Phenotype (%)” value (U2OS; [1])?
A: 66.09% and 65.85%

Q: And the “Total Cell Count” value (U2OS; [1])?
A: 386 and 149

Q: And the “Population Apoptotic (%)” value (U2OS; [2])?
A: 47.62% and 37.14%

Q: What about the “Population Fragmented Nuclei (%)” value (U2OS; [2]) of the same compound?
A: 4.31% and 6.15%

Q: What about the “Population Healthy Nuclei (%)” value (U2OS; [2]) of the same compound?
A: 83.37% and 75.9%

Q: What about the “Population Hoechst High Intensity Objects (%)” value (U2OS; [2]) of the same compound?
A: 0%

Q: What about the “Population Membrane Permeable-Phenotype (%)” value (U2OS; [2]) of the same compound?
A: 2.58% and 6.08%

Q: And the “Population Mitotic Cells (%)” value (U2OS; [2])?
A: 52.38% and 62.86%

Q: What about the “Population Normal (%)” value (U2OS; [2]) of the same compound?
A: 100%

Q: And the “Population Pyknosed Nuclei (%)” value (U2OS; [2])?
A: 12.33% and 17.95%

Q: What about the “Population Tubulin-Different-Phenotype (%)” value (U2OS; [2]) of the same compound?
A: 8.92% and 12.84%

Q: What about the “Total Cell Count” value (U2OS; [2]) of the same compound?
A: 511 and 195

Q: What about the “Population Apoptotic (%)” value (U2OS; [3]) of the same compound?
A: 65% and 80.18%

Q: What about the “Population Fragmented Nuclei (%)” value (U2OS; [3]) of the same compound?
A: 3.14% and 4.64%

Q: What about the “Population Healthy Nuclei (%)” value (U2OS; [3]) of the same compound?
A: 34% and 21.85%

Q: What about the “Population Hoechst High Intensity Objects (%)” value (U2OS; [3]) of the same compound?
A: 0% and 0.66%

Q: What about the “Population Membrane Permeable-Phenotype (%)” value (U2OS; [3]) of the same compound?
A: 9.09%

Q: And the “Population Mitotic Cells (%)” value (U2OS; [3])?
A: 35% and 19.82%

Q: What about the “Population Normal (%)” value (U2OS; [3]) of the same compound?
A: 100% and 99.34%

Q: And the “Population Pyknosed Nuclei (%)” value (U2OS; [3])?
A: 62.86% and 73.51%

Q: And the “Population Tubulin-Different-Phenotype (%)” value (U2OS; [3])?
A: 68.91% and 27.27%

Q: What about the “Total Cell Count” value (U2OS; [3]) of the same compound?
A: 350 and 152

Q: And the “Population Apoptotic (%)” value (Fibroblast; [4])?
A: 17.78% and 12.5%

Q: What about the “Population Fragmented Nuclei (%)” value (Fibroblast; [4]) of the same compound?
A: 19.76% and 8.1%

Q: And the “Population Healthy Nuclei (%)” value (Fibroblast; [4])?
A: 53.29% and 72.47%

Q: What about the “Population Hoechst High Intensity Objects (%)” value (Fibroblast; [4]) of the same compound?
A: 0%

Q: What about the “Population Mitochondria Different-Phenotype (%)” value (Fibroblast; [4]) of the same compound?
A: 15.73% and 16.2%

Q: What about the “Population Mitotic Cells (%)” value (Fibroblast; [4]) of the same compound?
A: 82.22% and 87.5%

Q: What about the “Population Normal (%)” value (Fibroblast; [4]) of the same compound?
A: 100%

Q: What about the “Population Pyknosed Nuclei (%)” value (Fibroblast; [4]) of the same compound?
A: 26.95% and 19.43%

Q: And the “Population Tubulin-Different-Phenotype (%)” value (Fibroblast; [4])?
A: 38.2% and 41.9%

Q: What about the “Total Cell Count” value (Fibroblast; [4]) of the same compound?
A: 167 and 247

Q: And the “Population Apoptotic (%)” value (Fibroblast; [5])?
A: 22.89% and 30%

Q: What about the “Population Fragmented Nuclei (%)” value (Fibroblast; [5]) of the same compound?
A: 14.07% and 8.33%

Q: And the “Population Healthy Nuclei (%)” value (Fibroblast; [5])?
A: 54.37% and 75%

Q: And the “Population Hoechst High Intensity Objects (%)” value (Fibroblast; [5])?
A: 0%

Q: What about the “Population Mitochondria Different-Phenotype (%)” value (Fibroblast; [5]) of the same compound?
A: 15.38% and 7.78%

Q: And the “Population Mitotic Cells (%)” value (Fibroblast; [5])?
A: 77.11% and 70%

Q: What about the “Population Normal (%)” value (Fibroblast; [5]) of the same compound?
A: 100%

Q: What about the “Population Pyknosed Nuclei (%)” value (Fibroblast; [5]) of the same compound?
A: 31.56% and 16.67%

Q: What about the “Population Tubulin-Different-Phenotype (%)” value (Fibroblast; [5]) of the same compound?
A: 68.53% and 62.59%

Q: What about the “Total Cell Count” value (Fibroblast; [5]) of the same compound?
A: 263 and 360

Q: And the “Population Apoptotic (%)” value (Fibroblast; [6])?
A: 25%

Q: And the “Population Fragmented Nuclei (%)” value (Fibroblast; [6])?
A: 16.76% and 6.88%

Q: What about the “Population Healthy Nuclei (%)” value (Fibroblast; [6]) of the same compound?
A: 56.76%

Q: What about the “Population Hoechst High Intensity Objects (%)” value (Fibroblast; [6]) of the same compound?
A: 0%

Q: And the “Population Mitotic Cells (%)” value (Fibroblast; [6])?
A: 89.8% and 75%

Q: And the “Population Normal (%)” value (Fibroblast; [6])?
A: 100%

Q: What about the “Population Pyknosed Nuclei (%)” value (Fibroblast; [6]) of the same compound?
A: 26.49% and 11.59%

Q: And the “Population Tubulin-Different-Phenotype (%)” value (Fibroblast; [6])?
A: 43.81% and 37.78%

Q: And the “Total Cell Count” value (Fibroblast; [6])?
A: 185 and 276

Q: What about the “Population Apoptotic (%)” value (Fibroblast; [1]) of the same compound?
A: 27.71% and 21.01%

Q: What about the “Population Fragmented Nuclei (%)” value (Fibroblast; [1]) of the same compound?
A: 11.19% and 3.61%

Q: What about the “Population Healthy Nuclei (%)” value (Fibroblast; [1]) of the same compound?
A: 58.84% and 63.13%

Q: And the “Population Hoechst High Intensity Objects (%)” value (Fibroblast; [1])?
A: 0%

Q: And the “Population Mitochondria Different-Phenotype (%)” value (Fibroblast; [1])?
A: 23.31% and 9.92%

Q: What about the “Population Mitotic Cells (%)” value (Fibroblast; [1]) of the same compound?
A: 72.29% and 78.99%

Q: What about the “Population Normal (%)” value (Fibroblast; [1]) of the same compound?
A: 100%

Q: And the “Population Pyknosed Nuclei (%)” value (Fibroblast; [1])?
A: 29.96% and 33.25%

Q: What about the “Population Tubulin-Different-Phenotype (%)” value (Fibroblast; [1]) of the same compound?
A: 62.58% and 53.05%

Q: What about the “Total Cell Count” value (Fibroblast; [1]) of the same compound?
A: 277 and 415

Q: What about the “Population Apoptotic (%)” value (Fibroblast; [2]) of the same compound?
A: 23.08% and 25%

Q: And the “Population Fragmented Nuclei (%)” value (Fibroblast; [2])?
A: 17.96% and 9.26%

Q: What about the “Population Healthy Nuclei (%)” value (Fibroblast; [2]) of the same compound?
A: 75.73% and 86.3%

Q: What about the “Population Hoechst High Intensity Objects (%)” value (Fibroblast; [2]) of the same compound?
A: 0%

Q: What about the “Population Mitotic Cells (%)” value (Fibroblast; [2]) of the same compound?
A: 76.92% and 75%

Q: And the “Population Normal (%)” value (Fibroblast; [2])?
A: 100%

Q: And the “Population Pyknosed Nuclei (%)” value (Fibroblast; [2])?
A: 6.31% and 4.44%

Q: What about the “Population Tubulin-Different-Phenotype (%)” value (Fibroblast; [2]) of the same compound?
A: 44.23% and 44.64%

Q: And the “Total Cell Count” value (Fibroblast; [2])?
A: 206 and 270

Q: What about the “Population Apoptotic (%)” value (Fibroblast; [3]) of the same compound?
A: 38.62% and 20.77%

Q: What about the “Population Fragmented Nuclei (%)” value (Fibroblast; [3]) of the same compound?
A: 5.28% and 6.72%

Q: And the “Population Healthy Nuclei (%)” value (Fibroblast; [3])?
A: 58.29% and 65.97%

Q: What about the “Population Hoechst High Intensity Objects (%)” value (Fibroblast; [3]) of the same compound?
A: 0%

Q: What about the “Population Mitotic Cells (%)” value (Fibroblast; [3]) of the same compound?
A: 61.38% and 79.23%

Q: What about the “Population Normal (%)” value (Fibroblast; [3]) of the same compound?
A: 100%

Q: And the “Population Pyknosed Nuclei (%)” value (Fibroblast; [3])?
A: 36.43% and 27.31%

Q: And the “Population Tubulin-Different-Phenotype (%)” value (Fibroblast; [3])?
A: 43.97% and 47.74%

Q: And the “Total Cell Count” value (Fibroblast; [3])?
A: 398 and 670
